Laboratory results: publication PMC2825290 (ACS chemical biology, 2010)
“Also recorded” adds a separate entry of the source.

Legend:
[1] = test system: dorsoventral (DV) axis of zebrafish embryos (BMPR-I inhibition); test: Zebrafish embryo dorsalization; type: in vivo; conditions: for Dorsalization (EC100, μM): zebrafish embryos treated from 3-hpf, concentration when 100% of treated embryos are severely dorsalized, at least 20 embryos per condition
[2] = test system: intersomitic vessel (ISV) formation in Tg(Fli:EGFP)y1 embryos (VEGFR-2 inhibition); test: Zebrafish intersomitic vessel; type: in vivo; conditions: for Effect on ISV formation (words, no concentration given): ISV visualized at 48-hpf
[3] = test system: BMP-responsive C2C12BRA cells (Id1 promoter-firefly luciferase reporter), BMP4; test: BMP-responsive luciferase reporter assay; type: cell-based; conditions: read-out: IC50 in BMP-responsive luciferase reporter assay
zebrafish embryos = test: Zebrafish embryo nonspecific toxicity; conditions: for Early lethality at 20 μM: administered at 3-hpf
[4] = test system: human umbilical vein endothelial cells (HUVEC); test: Endothelial tubule formation; type: cell-based; conditions: 15hr incubation
Outline: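 HUVECs were maintained in EGM-2 on 0.2% gelatin-coated dishes. 1.5 ×10^4 cells were plated on wells pre-coated with extracellular matrix gel and treated with the test compound or DMSO. After 15 hr incubation, tubular network formation was examined by inverted light microscopy.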

[5] = test system: VEGF-stimulated Flk1 phosphorylation; test: Western blot, VEGF-stimulated Flk1 phosphorylation in BAEC; type: cell-based, bovine
[6] = test system: VEGF-induced phosphorylation of AKT; test: Western blot, VEGF-stimulated Akt phosphorylation in BAEC; type: cell-based, bovine
Outline: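 Bovine aortic endothelial cells were grown in DMEM with 10% FBS on 0.2% gelatin-coated dishes. Confluent cells were serum-starved for 18–24 hrs, treated with the test compound or DMSO for 30 min, then stimulated for 8 min with 50 ng/ml VEGF165. Lysates, prepared with protease and phosphatase inhibitors, were immunoblotted for p-AKT and total AKT with infrared-dye detection.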

[7] = target: T1, human TGFβ type-I receptor activin receptor-like kinase 5 (Alk5/TGFβR1) (Homo sapiens, UniProt P36897); test: In vitro kinase assay ALK5; type: biochemical; conditions: purified human enzyme, 10 μM ATP
T1 sequence (P36897 34-503): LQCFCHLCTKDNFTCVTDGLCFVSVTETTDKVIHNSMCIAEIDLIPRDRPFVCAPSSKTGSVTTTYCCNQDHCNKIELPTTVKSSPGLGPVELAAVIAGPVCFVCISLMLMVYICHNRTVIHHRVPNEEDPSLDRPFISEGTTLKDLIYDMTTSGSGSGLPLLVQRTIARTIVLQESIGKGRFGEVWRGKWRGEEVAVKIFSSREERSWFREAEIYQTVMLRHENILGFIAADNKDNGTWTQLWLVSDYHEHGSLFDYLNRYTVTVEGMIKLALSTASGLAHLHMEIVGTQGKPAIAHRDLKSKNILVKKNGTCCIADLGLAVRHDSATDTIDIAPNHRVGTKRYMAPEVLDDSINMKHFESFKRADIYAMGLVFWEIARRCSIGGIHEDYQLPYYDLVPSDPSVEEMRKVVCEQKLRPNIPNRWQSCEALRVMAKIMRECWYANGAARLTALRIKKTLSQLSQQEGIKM

[8] = target: human AMP-activated protein kinase (AMPK/A1/B1/G1) (Homo sapiens, UniProt Q13131); test: In vitro kinase assay AMPK; type: biochemical; conditions: purified human enzyme, 10 μM ATP
[9] = target: human VEGF type-II receptor (KDR/Flk-1/VEGFR2) (Homo sapiens, UniProt P35968); test: In vitro kinase assay KDR; type: biochemical
[10] = target: human platelet-derived growth factor receptor-β (PDGFRβ) (Homo sapiens, UniProt P09619); test: In vitro kinase assay PDGFRβ; type: biochemical; conditions: purified human enzyme, 10 μM ATP
caALK3 = caALK3 (Homo sapiens, UniProt P36894, Q233D); test: BMP reporter subtype analysis, caALK3; type: cell-based
caALK6 = test: BMP reporter subtype analysis, caALK6; type: cell-based; conditions: C2C12BRA cells transfected with constitutively active ALK6
[11] = test system: BMP4-induced Smad 1/5/8 phosphorylation; test: Western blot, BMP4-induced Smad1/5/8 phosphorylation in HEK293 cells; type: cell-based; conditions: BMP4 50 ng/ml
[12] = test system: BMP4-induced p38 MAPK phosphorylation; test: Western blot, BMP4-induced p38 MAPK phosphorylation in HEK293 cells; type: cell-based
Outline: (§1)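 Confluent HEK293 cells were serum-starved, then pretreated with the test compound or DMSO for 30 min. They were then stimulated for 30 min with Activin-A at 40 ng/ml (p-Smad2) or BMP4 at 50 ng/ml (p-p38 MAPK). Cells were lysed with protease and phosphatase inhibitors, and lysates were run on SDS-PAGE and transferred to PVDF. Phospho-proteins were detected by infrared-dye secondary antibodies.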

[13] = test system: Activin A-induced Smad2 phosphorylation; test: Western blot, Activin A-induced Smad2 phosphorylation in HEK293 cells; type: cell-based; conditions: Activin-A 40 ng/ml
Outline: as §1

human VEGF type-II receptor (KDR/Flk-1/VEGFR2), sequence (P35968 20-1356): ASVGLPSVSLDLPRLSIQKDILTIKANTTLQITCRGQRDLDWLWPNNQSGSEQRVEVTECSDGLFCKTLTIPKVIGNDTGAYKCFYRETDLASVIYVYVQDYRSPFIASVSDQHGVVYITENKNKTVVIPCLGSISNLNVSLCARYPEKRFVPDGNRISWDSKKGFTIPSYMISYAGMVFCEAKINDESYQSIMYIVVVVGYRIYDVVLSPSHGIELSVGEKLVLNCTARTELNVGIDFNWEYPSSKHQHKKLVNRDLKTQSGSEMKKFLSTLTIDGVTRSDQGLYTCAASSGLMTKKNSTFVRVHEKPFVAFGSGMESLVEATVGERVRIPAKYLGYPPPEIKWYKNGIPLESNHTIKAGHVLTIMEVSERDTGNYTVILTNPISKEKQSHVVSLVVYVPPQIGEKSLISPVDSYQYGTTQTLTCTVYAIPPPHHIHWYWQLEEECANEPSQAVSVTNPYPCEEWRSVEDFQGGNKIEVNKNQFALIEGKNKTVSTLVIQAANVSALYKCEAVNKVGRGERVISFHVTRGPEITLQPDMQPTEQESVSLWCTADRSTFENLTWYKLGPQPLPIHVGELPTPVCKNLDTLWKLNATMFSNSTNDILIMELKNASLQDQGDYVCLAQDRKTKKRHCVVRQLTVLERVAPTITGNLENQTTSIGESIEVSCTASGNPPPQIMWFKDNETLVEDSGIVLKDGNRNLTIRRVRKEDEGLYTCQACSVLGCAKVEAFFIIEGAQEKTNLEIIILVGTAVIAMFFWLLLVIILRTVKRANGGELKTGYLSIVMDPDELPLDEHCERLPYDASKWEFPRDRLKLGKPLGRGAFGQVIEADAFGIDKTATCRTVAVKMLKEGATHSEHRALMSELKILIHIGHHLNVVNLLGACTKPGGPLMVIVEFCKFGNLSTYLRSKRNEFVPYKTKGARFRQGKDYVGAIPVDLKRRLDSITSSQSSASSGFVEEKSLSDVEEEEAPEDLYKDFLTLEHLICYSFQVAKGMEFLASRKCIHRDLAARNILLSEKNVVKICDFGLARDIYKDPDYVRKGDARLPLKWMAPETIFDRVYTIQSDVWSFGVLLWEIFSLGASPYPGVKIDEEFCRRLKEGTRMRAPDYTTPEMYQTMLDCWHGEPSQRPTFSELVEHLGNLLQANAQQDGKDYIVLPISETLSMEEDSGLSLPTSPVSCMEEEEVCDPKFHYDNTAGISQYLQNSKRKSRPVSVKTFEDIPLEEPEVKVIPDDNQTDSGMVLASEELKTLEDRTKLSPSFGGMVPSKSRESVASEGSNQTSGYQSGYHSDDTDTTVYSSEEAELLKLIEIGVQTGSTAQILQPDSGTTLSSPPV
human AMP-activated protein kinase (AMPK/A1/B1/G1), sequence (Q13131 whole entry): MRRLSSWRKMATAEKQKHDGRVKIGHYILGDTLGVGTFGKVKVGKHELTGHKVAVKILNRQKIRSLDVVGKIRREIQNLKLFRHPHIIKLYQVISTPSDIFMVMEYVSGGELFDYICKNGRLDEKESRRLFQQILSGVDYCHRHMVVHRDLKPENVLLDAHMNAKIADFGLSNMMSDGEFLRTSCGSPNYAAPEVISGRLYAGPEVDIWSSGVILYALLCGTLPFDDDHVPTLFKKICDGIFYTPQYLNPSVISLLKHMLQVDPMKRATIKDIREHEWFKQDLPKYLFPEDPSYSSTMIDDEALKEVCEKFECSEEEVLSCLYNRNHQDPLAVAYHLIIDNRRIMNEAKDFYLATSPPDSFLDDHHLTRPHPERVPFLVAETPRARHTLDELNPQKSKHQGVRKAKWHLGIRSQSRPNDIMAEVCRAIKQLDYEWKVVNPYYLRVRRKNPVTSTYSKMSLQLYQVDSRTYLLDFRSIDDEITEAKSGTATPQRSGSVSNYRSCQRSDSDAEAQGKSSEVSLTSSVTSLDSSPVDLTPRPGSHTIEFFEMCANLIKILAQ
human AMP-activated protein kinase (AMPK/A1/B1/G1), sequence (Q9Y478 whole entry partner): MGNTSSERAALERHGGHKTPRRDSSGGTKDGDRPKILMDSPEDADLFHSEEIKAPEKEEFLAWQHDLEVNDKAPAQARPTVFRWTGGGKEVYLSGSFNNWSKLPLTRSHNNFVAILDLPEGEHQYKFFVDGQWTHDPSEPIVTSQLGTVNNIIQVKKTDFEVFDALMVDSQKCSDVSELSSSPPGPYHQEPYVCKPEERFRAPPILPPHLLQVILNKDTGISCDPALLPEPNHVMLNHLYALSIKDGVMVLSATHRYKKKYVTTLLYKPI
human AMP-activated protein kinase (AMPK/A1/B1/G1), sequence (P54619 whole entry partner): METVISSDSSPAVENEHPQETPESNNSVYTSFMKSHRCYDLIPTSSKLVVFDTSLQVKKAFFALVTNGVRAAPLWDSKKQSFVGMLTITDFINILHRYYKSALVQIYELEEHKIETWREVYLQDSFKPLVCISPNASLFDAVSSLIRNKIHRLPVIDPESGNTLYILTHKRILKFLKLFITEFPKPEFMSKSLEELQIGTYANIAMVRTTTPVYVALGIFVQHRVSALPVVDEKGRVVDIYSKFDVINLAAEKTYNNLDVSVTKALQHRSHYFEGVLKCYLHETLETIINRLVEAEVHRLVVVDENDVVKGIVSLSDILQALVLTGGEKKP
human platelet-derived growth factor receptor-β (PDGFRβ), sequence (P09619 33-1106): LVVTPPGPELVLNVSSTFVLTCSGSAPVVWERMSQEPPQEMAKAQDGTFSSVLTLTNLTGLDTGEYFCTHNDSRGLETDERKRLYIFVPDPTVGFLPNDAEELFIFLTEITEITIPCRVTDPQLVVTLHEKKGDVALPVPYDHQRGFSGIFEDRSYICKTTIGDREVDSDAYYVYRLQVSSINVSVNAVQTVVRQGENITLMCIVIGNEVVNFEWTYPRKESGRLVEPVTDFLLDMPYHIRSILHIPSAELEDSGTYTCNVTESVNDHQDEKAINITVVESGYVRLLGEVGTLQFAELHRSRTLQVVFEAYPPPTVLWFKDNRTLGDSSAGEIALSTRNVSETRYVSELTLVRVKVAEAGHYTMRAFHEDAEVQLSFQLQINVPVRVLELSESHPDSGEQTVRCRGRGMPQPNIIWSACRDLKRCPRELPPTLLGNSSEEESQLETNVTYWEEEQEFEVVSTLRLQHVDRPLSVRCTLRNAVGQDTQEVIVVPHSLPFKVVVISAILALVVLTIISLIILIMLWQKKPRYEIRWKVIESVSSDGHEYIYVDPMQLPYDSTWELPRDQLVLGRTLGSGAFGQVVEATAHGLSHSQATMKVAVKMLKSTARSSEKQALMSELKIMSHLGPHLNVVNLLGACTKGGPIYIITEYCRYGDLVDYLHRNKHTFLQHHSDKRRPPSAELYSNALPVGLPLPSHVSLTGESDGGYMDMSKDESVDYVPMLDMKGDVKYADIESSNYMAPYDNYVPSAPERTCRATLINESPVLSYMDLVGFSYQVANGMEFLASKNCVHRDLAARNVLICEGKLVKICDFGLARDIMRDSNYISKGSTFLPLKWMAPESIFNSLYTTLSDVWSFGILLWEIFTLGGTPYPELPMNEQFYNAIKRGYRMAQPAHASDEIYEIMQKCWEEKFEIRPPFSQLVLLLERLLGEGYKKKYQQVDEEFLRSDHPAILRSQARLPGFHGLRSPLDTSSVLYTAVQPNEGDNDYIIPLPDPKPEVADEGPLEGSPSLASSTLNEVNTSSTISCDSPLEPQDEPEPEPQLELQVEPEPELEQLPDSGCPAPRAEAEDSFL
caALK3, sequence (P36894 24-532 Q233D): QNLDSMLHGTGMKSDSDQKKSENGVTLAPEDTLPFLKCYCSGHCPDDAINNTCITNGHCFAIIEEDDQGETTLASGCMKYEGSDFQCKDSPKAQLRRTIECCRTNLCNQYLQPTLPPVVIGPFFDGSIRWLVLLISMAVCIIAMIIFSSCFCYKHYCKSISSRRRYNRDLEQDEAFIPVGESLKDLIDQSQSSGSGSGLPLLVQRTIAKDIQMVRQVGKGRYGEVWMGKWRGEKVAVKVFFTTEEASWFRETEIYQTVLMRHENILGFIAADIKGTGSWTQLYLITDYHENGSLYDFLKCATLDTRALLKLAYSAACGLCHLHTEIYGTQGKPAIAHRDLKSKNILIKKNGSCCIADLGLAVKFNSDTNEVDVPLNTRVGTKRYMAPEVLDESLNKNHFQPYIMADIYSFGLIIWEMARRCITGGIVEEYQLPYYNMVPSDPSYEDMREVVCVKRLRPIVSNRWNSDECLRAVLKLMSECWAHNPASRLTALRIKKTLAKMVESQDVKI

SMILES: CN(C)CCCOc1ccc(-c2cnc3c(-c4ccnc5ccccc45)cnn3c2)cc1 [DMH3, N,N-dimethyl-3-(4-(3-(quinolin-4-yl)pyrazolo[1,5-a]pyrimidin-6-yl)phenoxy)propan-1-amine]
- Dorsalization (EC100, μM) [1]: ~1 µM
- Effect on ISV formation (words, no concentration given) ([2]; administered at 12-hpf): did not have any detectible effect on ISV formation
- IC50 [3]: ~7 nM

SMILES: c1ccc2c(-c3cnn4cc(-c5ccc(OCCN6CCOCC6)cc5)cnc34)ccnc2c1 [DMH2, 4-(2-(4-(3-(quinolin-4-yl)pyrazolo[1,5-a]pyrimidin-6-yl)phenoxy)ethyl)morpholine]
- Dorsalization (EC100, μM) [1]: ~0.1 µM
- Effect on ISV formation (words, no concentration given) ([2]; administered at 12-hpf): did not have any detectible effect on ISV formation
- IC50 [3]: ~20 nM
- Nonspecific developmental effects (zebrafish embryos; at higher concentrations): caused nonspecific developmental effects at higher concentrations

SMILES: c1ccc(-c2cnn3cc(-c4ccc(OCCN5CCOCC5)cc4)cnc23)cc1 [DMH4, 4-(2-(4-(3-phenylpyrazolo[1,5-a]pyrimidin-6-yl)phenoxy)ethyl)morpholine]
- Effect on dorsoventral axis at 50 μM ([1]; 50 μM, treated from 3-hpf): no effect on dorsoventral axis
- Effect on DV axis (words, no concentration given) ([1]; administered at 3-hpf): no discernable effect on DV axis
- Dorsalization (EC100, μM) [1]: No (>50) μM
- Effect on ISV and SIV formation at 1 μM ([2]; 1 μM): disrupted both ISV and SIV formation
- Effect on ISV formation (words, no concentration given) ([2]; administered at 12-hpf): caused significant defects in the ISV and the subintestinal vessel (SIV)
- Effect on tubular network formation at 1 μM [4]: effectively blocked angiogenesis; also recorded: blocked VEGF-induced tubular network formation
- Effect on VEGF-stimulated Flk1 phosphorylation ([5]; 50ng/ml VEGF165): effectively blocked VEGF-stimulated phosphorylation; also recorded: blocked VEGF-induced phosphorylation
- Effect on VEGF-stimulated Akt phosphorylation [6]: effectively blocked VEGF-stimulated phosphorylation; also recorded: blocked VEGF-induced phosphorylation

SMILES: CC(C)Oc1ccc(-c2cnc3c(-c4ccnc5ccccc45)cnn3c2)cc1 [DMH1, 4-(6-(4-isopropoxyphenyl)pyrazolo[1,5-a]pyrimidin-3-yl)quinoline]
- Dorsalization at 0.2 μM ([1]; 0.2 μM, treated from 3-hpf): caused severe dorsalization
- Effect on ISV formation at 100 μM ([2]; 100 μM, treated from 12-hpf): no effect on ISV formation
- Effect on ISV formation (words, no concentration given) ([2]; administered at 12-hpf): did not have any detectible effect on ISV formation
- IC50 ALK5 (TGFβR-I) [7]: without any detectable inhibition
- IC50 AMPK [8]: without any detectable inhibition
- IC50 [9]: > 30000 nM
- IC50 KDR (VEGFR2) ([9]; purified human enzyme, 10 μM ATP): without any detectable inhibition
- IC50 PDGFRβ [10]: without any detectable inhibition
- IC50 [3]: ~100 nM
- IC50 (caALK3): < 500 nM
- Effect on signaling by caALK6 (caALK6): negligible effect on signaling by caALK6
- Effect on VEGF-stimulated Flk1 phosphorylation ([5]; 50ng/ml VEGF165): no effect on VEGF-induced Flk1 phosphorylation
- Effect on BMP-induced Smad1/5/8 activation [11]: selectively inhibited the BMP-induced Smad1/5/8 activation; also recorded: blocked BMP4-induced Smad 1/5/8 phosphorylation
- Effect on BMP4-induced p38 MAPK phosphorylation [12]: no effect
- Effect on Activin A-induced Smad2 phosphorylation [13]: no effect

SMILES: c1ccc2c(-c3cnn4cc(-c5ccc(N6CCNCC6)cc5)cnc34)ccnc2c1 [LDN-193189, reference compound]
- Dorsalization (EC100, μM) [1]: 3 µM
- Effect on ISV formation at 20 μM ([2]; 20 μM, administered at 12-hpf): significantly inhibited ISV formation
- Early lethality at 20 μM (zebrafish embryos): substantial early lethality

SMILES: c1cc(-c2cnn3cc(-c4ccc(OCCN5CCCCC5)cc4)cnc23)ccn1 [DM, dorsomorphin, reference compound]
- Dorsalization at 2 μM ([1]; 2 μM, administered at 3-hpf): dorsalized zebrafish embryos
- Effect on ISV formation at 10 μM ([2]; administered at 12-hpf): blocked intersomitic vessel (ISV) formation
- Effect on ISV formation at 10 μM ([2]; administered at 12-hpf, listed as dorsomorphin): completely inhibited ISV formation
- Effect on VEGF-stimulated Flk1 phosphorylation ([5]; 50ng/ml VEGF165): suppressed VEGF-dependent Flk1 phosphorylation in a dose-dependent manner
- Effect on VEGF-stimulated Flk1 phosphorylation ([5]; 50ng/ml VEGF165, listed as dorsomorphin): inhibited the VEGF-stimulated Flk1 phosphorylation in a dose-dependent manner
- Early lethality at 20 μM (zebrafish embryos): substantial early lethality
